Reference: ChEMBL document CHEMBL5143713, “Multitarget, Selective Compound Design Yields Potent Inhibitors of a Kinetoplastid Pteridine Reductase 1” (J Med Chem, 2022)

Assays:
[1] = tested on: 786-0; test: Mitochondrial toxicity in human 786-0 cells at 10 uM incubated with compound for 6 hrs followed by incubation with MitoTracker Red chloromethyl-X-rosamine dye for 45 mins by imaging analysis relative to control; type: cell-based; conditions: 786-0, 6 h
Method in brief: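 Tested at 10 μM. 786-O cells kept in RPMI-1640 with 2 mM glutamine, 10% FCS, streptomycin 100 μg/mL and penicillin G 100 U/mL. Mitochondrial toxicity read as MitoTracker Red (chloromethyl-X-rosamine) uptake by high-content imaging.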

[2] = tested on: A549; test: Cytotoxicity against human A549 cells at 10 uM measured after 48 hrs by Celltiter-Glo assay relative to control; type: toxicity, cell-based; conditions: a549, 48 h
Method in brief: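 Tested at 10 μM. A549 cells grown in DMEM with 10% FCS, streptomycin 100 μg/mL and penicillin G 100 U/mL. Viability read as cellular ATP by CellTiter-Glo luminescence.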

[3] = biological target: Bifunctional dihydrofolate reductase-thymidylate synthase (Trypanosoma brucei brucei, UniProt Q27783); test: Inhibition of recombinant Trypanosoma brucei DHFR-TS expressed in Escherichia coli BL21 (DE3) cells using dihydrofolate as substrate in presence of NADPH by spectrophotometric analysis
[4] = biological target: Bifunctional dihydrofolate reductase-thymidylate synthase (Leishmania major, UniProt P07382); test: Inhibition of recombinant Leishmania major DHFR-TS expressed in Escherichia coli BL21 (DE3) cells using dihydrofolate as substrate in presence of NADPH by spectrophotometric analysis
[5] = biological target: T1, Dihydrofolate reductase (Homo sapiens, UniProt P00374); test: Inhibition of recombinant human DHFR expressed in Escherichia coli BL21 (DE3) cells using dihydrofolate as substrate in presence of NADPH by spectrophotometric analysis; type: toxicity
T1 sequence (P00374 whole entry): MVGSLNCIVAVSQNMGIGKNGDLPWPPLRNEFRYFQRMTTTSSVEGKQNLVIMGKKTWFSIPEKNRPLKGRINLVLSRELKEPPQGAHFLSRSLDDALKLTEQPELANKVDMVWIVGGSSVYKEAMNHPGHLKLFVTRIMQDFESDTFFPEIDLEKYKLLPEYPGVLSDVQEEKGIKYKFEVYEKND

[6] = biological target: T2, Pteridine reductase, putative (Trypanosoma brucei, UniProt Q581W1); test: Inhibition of recombinant Trypanosoma brucei PTR1 expressed in Escherichia coli BL21 (DE3) cells using H2B as substrate in presence of cytochrome c and NADPH by envision multilabel reader
T2 sequence (Q581W1 whole entry): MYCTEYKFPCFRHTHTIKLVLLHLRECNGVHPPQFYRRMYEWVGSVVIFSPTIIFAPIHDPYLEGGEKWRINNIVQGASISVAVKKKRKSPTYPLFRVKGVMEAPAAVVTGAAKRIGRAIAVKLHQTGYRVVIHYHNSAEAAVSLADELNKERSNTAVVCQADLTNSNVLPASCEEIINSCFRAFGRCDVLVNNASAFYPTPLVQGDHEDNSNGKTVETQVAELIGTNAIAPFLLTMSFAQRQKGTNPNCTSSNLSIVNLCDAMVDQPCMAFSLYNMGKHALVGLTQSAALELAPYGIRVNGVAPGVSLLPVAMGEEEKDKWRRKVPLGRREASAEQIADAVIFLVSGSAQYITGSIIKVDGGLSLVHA

[7] = tested on: human DHFR versus Leishmania major DHFR; test: Selectivity index, ratio of IC50 for human DHFR to IC50 for Leishmania major DHFR; type: toxicity; conditions: read-out: Ratio IC50
[8] = tested on: human DHFR versus Leishmania major PTR1; test: Selectivity index, ratio of IC50 for human DHFR to IC50 for Leishmania major PTR1; type: toxicity; conditions: read-out: Ratio IC50
[9] = tested on: human DHFR versus Trypanosoma brucei DHFR; test: Selectivity index, ratio of IC50 for human DHFR to IC50 for Trypanosoma brucei DHFR; type: toxicity; conditions: read-out: Ratio IC50
[10] = tested on: human DHFR versus Trypanosoma brucei PTR1; test: Selectivity index, ratio of IC50 for human DHFR to IC50 for Trypanosoma brucei PTR1; type: toxicity; conditions: read-out: Ratio IC50
[11] = biological target: T3, Pteridine reductase 1 (Leishmania major, UniProt Q01782); test: Inhibition of recombinant Leishmania major PTR1 expressed in Escherichia coli BL21 (DE3) cells using H2B as substrate in presence of cytochrome c and NADPH by envision multilabel reader
T3 sequence (Q01782 whole entry): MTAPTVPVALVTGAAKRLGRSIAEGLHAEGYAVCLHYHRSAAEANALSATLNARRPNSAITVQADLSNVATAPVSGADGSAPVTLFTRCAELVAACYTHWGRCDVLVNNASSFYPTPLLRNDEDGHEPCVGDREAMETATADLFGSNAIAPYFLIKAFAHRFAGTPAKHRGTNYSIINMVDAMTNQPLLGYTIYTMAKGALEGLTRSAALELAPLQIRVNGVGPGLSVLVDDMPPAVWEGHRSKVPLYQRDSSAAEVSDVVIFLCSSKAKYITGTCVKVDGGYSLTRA

[12] = tested on: Trypanosoma brucei brucei; test: Antitrypanosomal activity against bloodstream form of Trypanosoma brucei brucei Lister 427 assessed as parasite growth inhibition at 10 uM incubated for 72 hrs by resazurin dye based analysis relative to control; type: functional
[13] = Cytotoxicity against human THP-1 derived macrophages by colorimetric MTT assay; type: toxicity, cell-based, Macrophage; conditions: THP-1 derived macrophages
Method in brief: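 CC50 from at least three independent MTT colorimetric cytotoxicity runs on THP-1-derived macrophages. Selectivity index is CC50 (or lower CC50 interval estimate) divided by antiparasitic EC50.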

[14] = tested on: Trypanosoma brucei brucei; test: Antitrypanosomal activity against bloodstream form of Trypanosoma brucei brucei Lister 427 assessed as parasite growth inhibition incubated for 72 hrs by resazurin dye based analysis; type: functional, organism-based; conditions: Lister 427, 72 h

Bifunctional dihydrofolate reductase-thymidylate synthase (Trypanosoma brucei brucei, UniProt Q27783), sequence (Q27783 whole entry): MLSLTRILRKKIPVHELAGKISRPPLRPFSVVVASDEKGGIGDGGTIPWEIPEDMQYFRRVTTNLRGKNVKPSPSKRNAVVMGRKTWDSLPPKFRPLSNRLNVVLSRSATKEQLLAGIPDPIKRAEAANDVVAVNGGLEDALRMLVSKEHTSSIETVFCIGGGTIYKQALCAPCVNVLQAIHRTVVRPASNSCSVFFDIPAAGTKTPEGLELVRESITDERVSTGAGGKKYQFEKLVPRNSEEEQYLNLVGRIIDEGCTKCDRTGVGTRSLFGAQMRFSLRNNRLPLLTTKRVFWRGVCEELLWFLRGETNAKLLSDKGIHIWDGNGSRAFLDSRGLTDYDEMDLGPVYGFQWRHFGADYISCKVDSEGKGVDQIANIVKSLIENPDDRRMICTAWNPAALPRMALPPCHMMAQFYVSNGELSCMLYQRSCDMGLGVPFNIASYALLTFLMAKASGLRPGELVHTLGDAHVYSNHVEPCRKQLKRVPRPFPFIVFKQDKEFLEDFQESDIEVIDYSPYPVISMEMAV
Bifunctional dihydrofolate reductase-thymidylate synthase (Leishmania major, UniProt P07382), sequence (P07382 whole entry): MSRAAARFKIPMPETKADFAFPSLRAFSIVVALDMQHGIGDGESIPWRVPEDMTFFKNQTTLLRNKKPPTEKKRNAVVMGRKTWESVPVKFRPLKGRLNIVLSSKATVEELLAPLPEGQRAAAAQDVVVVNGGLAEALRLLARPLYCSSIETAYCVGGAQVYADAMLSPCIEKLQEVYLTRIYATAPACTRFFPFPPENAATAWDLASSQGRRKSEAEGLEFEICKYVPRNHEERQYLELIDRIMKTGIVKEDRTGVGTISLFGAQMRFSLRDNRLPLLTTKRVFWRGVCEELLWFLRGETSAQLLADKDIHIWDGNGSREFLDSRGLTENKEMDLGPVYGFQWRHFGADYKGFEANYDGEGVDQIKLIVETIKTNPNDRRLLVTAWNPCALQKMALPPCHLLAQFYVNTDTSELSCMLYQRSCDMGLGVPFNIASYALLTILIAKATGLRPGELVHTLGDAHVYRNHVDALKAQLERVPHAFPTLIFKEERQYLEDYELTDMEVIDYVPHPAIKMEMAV

SMILES	Activity [1] [%]	Activity [2] [%]	IC50 [3] [nM]	IC50 [4] [nM]	IC50 [5] [nM]	IC50 [6] [nM]	selectivity ratio [7]	selectivity ratio [8]	selectivity ratio [9]	selectivity ratio [10]	IC50 [11] [nM]	inhibition at 10 µM [12] [%]	CC50 [13] [nM]	EC50 [14] [nM]
COC(=O)C1CCN(C(=O)c2ccc(NCc3cnc4nc(N)nc(N)c4n3)cc2)CC1	0	100	20500	620	51000	110								
COC(=O)C1CCN(C(=O)c2ccc(N(C)Cc3cnc4nc(N)nc(N)c4n3)cc2)CC1	0	100	270	260	44000	50								
NC(=O)C1CCN(C(=O)c2ccc(NCc3cnc4nc(N)nc(N)c4n3)cc2)CC1	0	0	2900	1110		820								
COC(=O)C1CCN(C(=O)c2ccc(NCc3cnc4nc(N)nc(N)c4n3)cn2)CC1	0		2570	1360	60000	550								
Nc1nc(N)c2nc(CNc3ccc(C(=O)N4CCC(C(=O)O)CC4)cc3)cnc2n1	0	0	1380	600		1720								
Nc1nc(N)c2nc(CNc3cccc4ccccc34)cnc2n1	0	0	450	1510	4400	10	3	440	10	440	10			
COC(=O)C1CCN(C(=O)c2cccc(NCc3cnc4nc(N)nc(N)c4n3)c2)CC1					59000	150	2	35	3	393	1690			
COc1ccc(CNC(=O)c2ccc(CNCc3cnc4nc(N)nc(N)c4n3)cc2)cc1OC	0					220	1	64	2	455	1570			
Nc1nc(N)c2nc(C(=O)NCc3cccc(C(F)(F)F)c3)cnc2n1	0	100				10	1	303	1	10000	330			
CCN(Cc1cnc2nc(N)nc(N)c2n1)c1ccc(C(=O)N2CCC(C(=O)OC)CC2)cc1	0	100	620	460	4300	90	9		7	48	13300			
COc1cc(Oc2ccc(CNCc3cnc4nc(N)nc(N)c4n3)cc2)cc(OC)c1OC	0	100				350	1	588	1	286	170			
COC(=O)C1CCN(C(=O)c2ccc(SCc3cnc4nc(N)nc(N)c4n3)nc2)CC1	20		2400	9360	89000	1	10	1480	37	89000	60			
CCOC(=O)C1CCCN1C(=O)c1ccc(NCc2cnc3nc(N)nc(N)c3n2)cc1 (stereo not drawn)	0		980	1210			8		10	0.08				
NC(=O)C1CCN(C(=O)Cc2ccc(N(CCCO)Cc3cnc4nc(N)nc(N)c4n3)cc2)CC1	0		18000	1140		10					170	30		
C#CCN(Cc1cnc2nc(N)nc(N)c2n1)c1ccc(C(=O)N2CCC(C(=O)OC)CC2)cc1			1180	710	78000	40	110	244	66	1950	320			
COc1ccc(Oc2ccc(CN(Cc3ccccc3)Cc3cnc4nc(N)nc(N)c4n3)cc2)cc1	0					240					150	100	12500	4530
CN(Cc1cnc2nc(N)nc(N)c2n1)c1ccc(C(=O)N2CCCCC2)cc1	15		1450	2050		10	15	213	21	2980	140			
Nc1nc(N)c2nc(C(=O)NCc3ccccc3)cnc2n1	0	100				10	1	18	1	10000	5500			
CCOC(=O)C1CCN(C(=O)c2ccc(N(CC)Cc3cnc4nc(N)nc(N)c4n3)cc2)CC1			230	180	13000	1					100			
Nc1nc(N)c2nc(CNCc3ccc(Oc4ccccc4)cc3)cnc2n1	0					190	1	102	1	526	980			
Nc1nc(N)c2nc(CNc3ccc(C(=O)NCCc4ccccc4)cc3)cnc2n1	13	100	980	720	40300	< 0.1	56	1340	41	> 403000	30			
CCCOC(=O)C1CCN(C(=O)c2ccc(N(C)Cc3cnc4nc(N)nc(N)c4n3)cc2)CC1	0	0	3000	150	9000	30	59	22	3	300	410			
CCOC(=O)C1CCN(C(=O)c2ccc(N(C)Cc3cnc4nc(N)nc(N)c4n3)cc2)CC1	0		9000	130	12000	40	90	27	1	300	450			
COc1ccc(CNC(=O)c2ccc(CNCc3cnc4nc(N)nc(N)c4n3)cc2)cc1	0					130	1	68	1	769	1480			
